Test results taken from ChEMBL document CHEMBL1122004, “alpha-Adrenergic agents. 2. Synthesis and alpha 1-agonist activity of 2-aminotetralins” (J Med Chem, 1982).

Columns and labels:
[1] = Alpha-1 adrenergic receptor activation causing vasoconstriction in the isolated rabbit ear artery; type: functional, tissue-based; conditions: Oryctolagus cuniculus
Method in brief: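 Isolated rabbit ear artery segments with cocaine 2×10^-6 g/mL present throughout to block neuronal uptake. A cumulative norepinephrine curve (10^-8 to 3×10^-6 M) is run first to set the maximum response. After washout, a cumulative test-drug curve is run, stepping concentration once the response is stable. EC50 = concentration giving 50% of the NE maximum.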

[2] = molecular target: Adrenergic receptor alpha-1 (Homo sapiens) (UniProt P35348+P25100+P35368); assay: Dissociation constant for Alpha-1-adrenergic receptor was determined before and after addition of phentolamine; conditions: Oryctolagus cuniculus
Method in brief: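 Rabbit ear artery with cocaine 2×10^-6 g/mL. After cumulative NE and test-drug curves and washout, phentolamine 10^-7 M is superfused for 30 min of equilibration. NE and test-drug curves are then repeated. K_B for phentolamine = [phentolamine]/((EC50 with phentolamine / EC50 without) − 1).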

COc1ccc(OC)c(C(O)C(C)N)c1 (stereo not drawn) [METHOXAMINE] gave an EC50 [1] of 720 nM and a Kb [2] of 11 nM.
With COc1ccc(SC)c2c1CC(N)CC2 (stereo not drawn) the EC50 [1] was 12 nM and the Kb [2] was 5 nM.
Work on CCNC1CCc2c(Sc3ccccc3)ccc(OC)c2C1 (stereo not drawn) yielded an EC50 [1] of 700 nM.
Work on COc1cccc2c1CC(N)CC2 (stereo not drawn) yielded an EC50 [1] of 1700 nM and a Kb [2] of 12 nM.
For CCNC1CCc2c(OC)ccc(I)c2C1 (stereo not drawn), the EC50 [1] was 64 nM and the Kb [2] was 12 nM.
COc1ccc(OC)c2c1CCC(N(C)C)C2 (stereo not drawn) showed an EC50 [1] of 81 nM and a Kb [2] of 15 nM.
CCNC1CCc2ccc(OC)c(OC)c2C1 (stereo not drawn) showed an EC50 [1] greater than 10000 nM.
In the case of CCNC1CCc2c(OC)ccc(OC)c2C1 (stereo not drawn), the EC50 [1] is reported as 81 nM and the Kb [2] is reported as 8 nM.
In the case of NC1CCc2ccccc2C1 (stereo not drawn), the EC50 [1] is reported as greater than 30000 nM.
CCNC1CCc2c(OC)ccc(Cl)c2C1 (stereo not drawn) gave an EC50 [1] of 64 nM and a Kb [2] of 14 nM.
With CCNC1CCc2c(I)ccc(OC)c2C1 (stereo not drawn) the EC50 [1] was 21 nM and the Kb [2] was 11 nM.
NC[C@H](O)c1ccc(O)c(O)c1 [NOREPINEPHRINE] gave an EC50 [1] of 150 nM.
Cc1ccc(C)c2c1CCC(N)C2 (stereo not drawn) gave an EC50 [1] of 10000 nM.
In the case of CCCNC1CCc2c(OC)ccc(OC)c2C1 (stereo not drawn), the EC50 [1] is reported as 1100 nM and the Kb [2] is reported as 18 nM.
COc1cc2c(cc1OC)CC(N)CC2 (stereo not drawn) gave an EC50 [1] greater than 10000 nM.
CCNC1CCc2c(OC)ccc(SC)c2C1 (stereo not drawn) showed an EC50 [1] of 140 nM and a Kb [2] of 16 nM.
Molecule COc1ccc(Cl)c2c1CCC(N)C2 (stereo not drawn) has an EC50 [1] of 230 nM and a Kb [2] of 13 nM.
With CCNC1CCc2c(N)ccc(OC)c2C1 (stereo not drawn) the EC50 [1] was 5300 nM.
For COc1cccc2c1CCC(N)C2 (stereo not drawn), the EC50 [1] was 2200 nM and the Kb [2] was 7 nM.
CNC1CCc2c(OC)ccc(OC)c2C1 (stereo not drawn) showed an EC50 [1] of 86 nM and a Kb [2] of 11 nM.
For COc1ccc(OC)c2c1CCC(N)C2 (stereo not drawn), the EC50 [1] was 120 nM and the Kb [2] was 6 nM.
CCNC1CCc2c(SC)ccc(OC)c2C1 (stereo not drawn) gave an EC50 [1] of 26 nM.
Molecule COc1ccc(SC)c2c1CC(N(C)C)CC2 (stereo not drawn) has an EC50 [1] of 14 nM and a Kb [2] of 9 nM.
